{"source": "ChEMBL document CHEMBL1275408", "about": "“A chemical genomic screen in Saccharomyces cerevisiae reveals a role for diphthamidation of translation elongation factor 2 in inhibition of protein synthesis by sordarin” (2008)", "key": {"Saccharomyces cerevisiae [1]": {"system": "Saccharomyces cerevisiae", "test": "Antifungal activity against Saccharomyces cerevisiae BY4741 harboring RAM1 YDL090C mutant gene by spectrophotometry", "assay_type": "functional", "how_it_was_run": "(§1)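 Haploid MATa BY4741 KanMX4 deletion strains pinned from frozen stocks into YPD + G418 (150 mg/liter), grown 3 days at 28°C to confluence, then pin-replicated into SC liquid with no drug or sordarin derivative GM193663 (2 ng/ml sensitivity; 62.5 ng/ml resistance). 28°C, OD595 read every 24 h for 5 days; growth scored relative to wild type on same plate and to untreated mutant.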"}, "Saccharomyces cerevisiae [2]": {"system": "Saccharomyces cerevisiae", "test": "Antifungal activity against Saccharomyces cerevisiae BY4741 harboring SUR2 YDR297W mutant gene by spectrophotometry", "assay_type": "functional", "how_it_was_run": "as §1"}, "Saccharomyces cerevisiae [3]": {"system": "Saccharomyces cerevisiae", "test": "Antifungal activity against Saccharomyces cerevisiae BY4741 harboring ATP12 YJL180C mutant gene assessed as reduction in fungal growth at 2 ng/ml by spectrophotometry", "assay_type": "functional, organism-based", "how_it_was_run": "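Haploid BY4741 KanMX4 deletion strains pre-grown in YPD with G418 (150 mg/liter) for 3 days at 28°C. They were then pin-replicated into liquid SC with sordarin derivative GM193663 at 2 ng/ml, or without drug. Plates were incubated at 28°C and OD595 read every 24 h for 5 days. Growth was scored against wild type on the same plate and against the drug-free mutant. Hits were retested at least in duplicate.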"}, "Saccharomyces cerevisiae [4]": {"system": "Saccharomyces cerevisiae", "test": "Antifungal activity against Saccharomyces cerevisiae BY4741 harboring TOK1 YJL093C mutant gene by spectrophotometry", "assay_type": "functional", "how_it_was_run": "as §1"}, "Saccharomyces cerevisiae [5]": {"system": "Saccharomyces cerevisiae", "test": "Antifungal activity against Saccharomyces cerevisiae BY4741 harboring NOT5 YPR072W mutant gene assessed as reduction in fungal growth at 2 ng/ml by spectrophotometry", "assay_type": "functional, organism-based", "how_it_was_run": "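Deletion strains (BY4741 background) pre-grown 3 days at 28°C in YPD + G418 (150 mg/liter), then pin-replicated into SC liquid containing 2 ng/ml GM193663 or no drug. 28°C, OD595 every 24 h over 5 days; growth scored against wild type on same plate and against drug-free mutant control; hits retested at least in duplicate at 2 ng/ml.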"}, "Saccharomyces cerevisiae [6]": {"system": "Saccharomyces cerevisiae", "test": "Antifungal activity against Saccharomyces cerevisiae BY4741 harboring DHH1 YDL160C mutant gene by spectrophotometry", "assay_type": "functional", "how_it_was_run": "(§2)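 Screen of BY4741 KanMX4 deletion strains pre-grown 3 days at 28°C in YPD with G418 (150 mg/liter), then pinned into liquid SC containing GM193663. The sensitivity screen used 2 ng/ml; the resistance screen used 62.5 ng/ml, with validation at 62.5, 125 and 500 ng/ml. OD595 was read every 24 h over 5 days at 28°C. Growth was scored relative to wild type and to drug-free controls. Retests were at least in duplicate.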"}, "Saccharomyces cerevisiae [7]": {"system": "Saccharomyces cerevisiae", "test": "Antifungal activity against Saccharomyces cerevisiae BY4741 harboring RPL1B YGL135W mutant gene by spectrophotometry", "assay_type": "functional", "how_it_was_run": "as §1"}, "Saccharomyces cerevisiae [8]": {"system": "Saccharomyces cerevisiae", "test": "Antifungal activity against Saccharomyces cerevisiae BY4741 harboring BEM2 YER155C mutant gene by spectrophotometry", "assay_type": "functional", "how_it_was_run": "as §2"}, "Saccharomyces cerevisiae [9]": {"system": "Saccharomyces cerevisiae", "test": "Antifungal activity against Saccharomyces cerevisiae BY4741 harboring YGR228W mutation in unknown gene by spectrophotometry", "assay_type": "functional", "how_it_was_run": "(§3)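 Deletion strains from the nonessential haploid MATa BY4741 collection (KanMX4 replacement) were grown in YPD with G418 at 28°C for 3 days, then pinned into liquid SC with or without sordarin derivative GM193663 (2 ng/ml for sensitivity, 62.5 ng/ml for resistance). Cultures were kept at 28°C and read at OD595 every 24 h for 5 days. Growth was scored against wild type on the same plate and against the drug-free control. Hits were retested at least in duplicate.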"}, "Saccharomyces cerevisiae [10]": {"system": "Saccharomyces cerevisiae", "test": "Antifungal activity against Saccharomyces cerevisiae BY4741 harboring IBD2 YNL164C mutant gene by spectrophotometry", "assay_type": "functional", "how_it_was_run": "as §2"}, "Saccharomyces cerevisiae [11]": {"system": "Saccharomyces cerevisiae", "test": "Antifungal activity against Saccharomyces cerevisiae BY4741 harboring RPL21A YBR191W mutant gene by spectrophotometry", "assay_type": "functional", "how_it_was_run": "as §1"}, "Saccharomyces cerevisiae [12]": {"system": "Saccharomyces cerevisiae", "test": "Antifungal activity against Saccharomyces cerevisiae BY4741 harboring SEM1 YDR363W-A mutant gene by spectrophotometry", "assay_type": "functional", "how_it_was_run": "as §1"}, "Saccharomyces cerevisiae [13]": {"system": "Saccharomyces cerevisiae", "test": "Antifungal activity against Saccharomyces cerevisiae BY4741 harboring deletion mutation in dph1 gene at 100 ng/ml by plate assay", "assay_type": "functional, organism-based", "how_it_was_run": "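Spot test on solid SC glucose plates with or without 100 ng/ml sordarin. Drops of 10^5 cells plus 10-fold serial dilutions of each dph deletion strain were spotted alongside the parental strain. Plates were incubated at 28°C for 6 days and imaged every 24 h.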"}, "Saccharomyces cerevisiae [14]": {"system": "Saccharomyces cerevisiae", "test": "Antifungal activity against Saccharomyces cerevisiae BY4741 harboring YHR151C mutation in unknown gene by spectrophotometry", "assay_type": "functional", "how_it_was_run": "as §3"}, "Saccharomyces cerevisiae [15]": {"system": "Saccharomyces cerevisiae", "test": "Antifungal activity against Saccharomyces cerevisiae BY4741 harboring MSR1 YHR091C mutant gene by spectrophotometry", "assay_type": "functional", "how_it_was_run": "as §1"}, "Saccharomyces cerevisiae [16]": {"system": "Saccharomyces cerevisiae", "test": "Antifungal activity against Saccharomyces cerevisiae BY4741 harboring YSC83 YHR017W mutant gene by spectrophotometry", "assay_type": "functional", "how_it_was_run": "as §3"}, "Saccharomyces cerevisiae [17]": {"system": "Saccharomyces cerevisiae", "test": "Antifungal activity against Saccharomyces cerevisiae BY4741 harboring YKL098W mutation in unknown gene by spectrophotometry", "assay_type": "functional", "how_it_was_run": "as §3"}, "Saccharomyces cerevisiae [18]": {"system": "Saccharomyces cerevisiae", "test": "Antifungal activity against Saccharomyces cerevisiae BY4741 harboring YOL079W mutation in unknown gene by spectrophotometry", "assay_type": "functional", "how_it_was_run": "as §3"}, "Saccharomyces cerevisiae [19]": {"system": "Saccharomyces cerevisiae", "test": "Antifungal activity against Saccharomyces cerevisiae BY4741 harboring QRI7 YDL104C mutant gene by spectrophotometry", "assay_type": "functional", "how_it_was_run": "as §1"}, "Saccharomyces cerevisiae [20]": {"system": "Saccharomyces cerevisiae", "test": "Antifungal activity against Saccharomyces cerevisiae BY4741 harboring THI20 YOL055C mutant gene by spectrophotometry", "assay_type": "functional", "how_it_was_run": "as §1"}, "Saccharomyces cerevisiae [21]": {"system": "Saccharomyces cerevisiae", "test": "Antifungal activity against Saccharomyces cerevisiae BY4741 harboring SCS22 YBL091C-A mutant gene by spectrophotometry", "assay_type": "functional", "how_it_was_run": "as §1"}, "Saccharomyces cerevisiae [22]": {"system": "Saccharomyces cerevisiae", "test": "Antifungal activity against Saccharomyces cerevisiae BY4741 harboring deletion mutation in dph5 gene at 300 to 500 ng/ml after 24 hrs by liquid growth assay", "assay_type": "functional"}}, "note": "The source made the active and inactive calls. The calls are words filed in the database; no cut-off is given here."}
{"smiles": "CO[C@H]1[C@@H](O)[C@H](O)[C@H](OC[C@@]23C[C@@H]4[C@H](C)CC[C@H]4[C@@]4(C=O)CC2C=C(C(C)C)[C@@]34C(=O)O)O[C@@H]1C", "note": "[SORDARIN]", "values": [{"measurement": "MIC", "setting": "Saccharomyces cerevisiae [1]", "result": "> 0.5", "unit": "µg/mL"}, {"measurement": "MIC", "setting": "Saccharomyces cerevisiae [2]", "result": "> 0.0625", "unit": "µg/mL"}, {"measurement": "Activity", "setting": "Saccharomyces cerevisiae [3]", "result": "Active"}, {"measurement": "MIC", "setting": "Saccharomyces cerevisiae [4]", "result": "> 0.125", "unit": "µg/mL"}, {"measurement": "Activity", "setting": "Saccharomyces cerevisiae [5]", "result": "Active"}, {"measurement": "MIC", "setting": "Saccharomyces cerevisiae [6]", "result": "> 0.125", "unit": "µg/mL"}, {"measurement": "MIC", "setting": "Saccharomyces cerevisiae [7]", "result": "> 0.5", "unit": "µg/mL"}, {"measurement": "MIC", "setting": "Saccharomyces cerevisiae [8]", "result": "> 0.5", "unit": "µg/mL"}, {"measurement": "MIC", "setting": "Saccharomyces cerevisiae [9]", "result": "> 0.5", "unit": "µg/mL"}, {"measurement": "MIC", "setting": "Saccharomyces cerevisiae [10]", "result": "> 0.5", "unit": "µg/mL"}, {"measurement": "MIC", "setting": "Saccharomyces cerevisiae [11]", "result": "> 0.125", "unit": "µg/mL"}, {"measurement": "MIC", "setting": "Saccharomyces cerevisiae [12]", "result": "> 0.125", "unit": "µg/mL"}, {"measurement": "MIC", "setting": "Saccharomyces cerevisiae [13]", "result": "inactive"}, {"measurement": "MIC", "setting": "Saccharomyces cerevisiae [14]", "result": "> 0.5", "unit": "µg/mL"}, {"measurement": "MIC", "setting": "Saccharomyces cerevisiae [15]", "result": "> 0.125", "unit": "µg/mL"}, {"measurement": "MIC", "setting": "Saccharomyces cerevisiae [16]", "result": "> 0.5", "unit": "µg/mL"}, {"measurement": "MIC", "setting": "Saccharomyces cerevisiae [17]", "result": "> 0.5", "unit": "µg/mL"}, {"measurement": "MIC", "setting": "Saccharomyces cerevisiae [18]", "result": "> 0.5", "unit": "µg/mL"}, {"measurement": "MIC", "setting": "Saccharomyces cerevisiae [19]", "result": "> 0.125", "unit": "µg/mL"}, {"measurement": "MIC", "setting": "Saccharomyces cerevisiae [20]", "result": "> 0.5", "unit": "µg/mL"}, {"measurement": "MIC", "setting": "Saccharomyces cerevisiae [21]", "result": "> 0.5", "unit": "µg/mL"}, {"measurement": "Activity", "setting": "Saccharomyces cerevisiae [22]", "result": 50, "unit": "%"}]}
